# Compounds with a hit are over-represented: about 2.2% of the library has one in this group of screens.
# NR2E3 ag-1 = activates human NR2E3 receptor | inhibition of corepressor binding, % at 3.98 µM | hit rate 0.35% among 360,000 | AID 602229 | CHO-S Gal4-NCOR/VP16-NR2E3 two-hybrid, luciferase | Q9Y5X4;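 active = inhibition above the mean of all tested compounds plus 3 SD, cut at about 70% in these data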;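 note: 0% = DMSO with NR2E3 transfected cells and 100% = cells lacking NR2E3 construct; higher means lower luciferase signal from less NR2E3 corepressor binding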
# Target sequence (Q9Y5X4 whole entry, looked up, the tested form may be a part): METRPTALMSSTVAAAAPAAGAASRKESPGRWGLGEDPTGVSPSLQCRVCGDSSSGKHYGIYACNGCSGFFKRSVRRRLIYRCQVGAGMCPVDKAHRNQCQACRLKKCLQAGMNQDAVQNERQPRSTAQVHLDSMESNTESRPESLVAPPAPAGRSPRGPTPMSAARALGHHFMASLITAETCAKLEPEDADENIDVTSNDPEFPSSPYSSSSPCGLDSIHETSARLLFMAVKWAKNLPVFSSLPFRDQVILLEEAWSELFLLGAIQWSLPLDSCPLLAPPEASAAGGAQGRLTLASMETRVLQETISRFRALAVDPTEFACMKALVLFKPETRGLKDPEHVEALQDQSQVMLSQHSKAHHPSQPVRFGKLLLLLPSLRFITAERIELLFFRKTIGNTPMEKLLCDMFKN
# miR122 inh = miR-122 inhibition in Huh7 cells | activation (reporter increase), % at 12.5 µM | hit rate 0.3% among 340,000 | Huh7 miR-122 Renilla luciferase sensor, 48 h; neutral wells = 0, positive control = 100;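 active = mean replicate activation score at least 90 and every replicate individually at or above 90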;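 note: higher luciferase means less miR-122 activity so hits act as miR-122 inhibitors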
# 697 NFkB inh = inhibitors of the PMA/ionomycin-induced NF-kB reporter in 697 B cells | 697 B-cell NF-kB luciferase reporter, 16 h | inhibition, % at 4 µM | hit rate 0.33% among 330,000 | AID 435022; in the data active = inhibition above about 35%
# Jurkat NFkB inh = inhibitors of the PMA/ionomycin-induced NF-kB reporter in Jurkat cells. PMA/ionomycin-induced NF-kB luciferase reporter, luminescence. inhibition, % at 4 µM. hit rate 0.53% among 330,000. AID 435003; in the data active = inhibition above about 50%
# NR2E3 ag-2 = activates human photoreceptor nuclear receptor NR2E3 | GST-NR2E3/biotin-RetCOR TR-FRET, 1536-well | inhibition of corepressor binding, % at 4.78 µM | hit rate 0.12% among 320,000;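 active = percent inhibition above the cutoff of mean plus 3 SD of all tested compounds, set per screening campaign, cut at about 20% in these data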;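 note: 0% = DMSO wells and 100% = biotin wells as full block of FRET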
#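 System: GST-NR2E3 and biotin-RetCOR proteins; probe or stimulus: 7 nM biotin-RetCOR; doses: compound at 4.8 µM, single dose; schedule: Compound–protein incubation for 5 h at 4 °C; detection: time-resolved FRET; read-out: percent inhibition; controls: biotin wells as high control, 0.6% DMSO wells as low control; format: 1536-well plates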
# FGF22 binding-1 = shifts melting point of recombinant human FGF22. Q9HCT0. recombinant FGF22 thermal shift, SYPRO orange fluorescence; percent of sucrose octasulfate shift, DMSO zero. AID 651658. hit rate 1.5% among 340,000. activity (Tm shift, normalised), % at 9.99 µM;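 active = mean Tm shift, scaled 0 neutral to 100 positive control, at about 1.3% or above, every replicate too, limit read from the data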
# Target sequence (Q9HCT0 whole entry, looked up): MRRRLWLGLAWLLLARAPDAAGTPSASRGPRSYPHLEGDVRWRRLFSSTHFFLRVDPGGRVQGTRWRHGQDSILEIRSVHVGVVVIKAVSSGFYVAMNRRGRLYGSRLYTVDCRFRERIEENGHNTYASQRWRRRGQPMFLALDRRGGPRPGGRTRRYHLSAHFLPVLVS
# FGF22 binding-2 = binders of human FGF22 by thermal shift | shares compounds with FGF22 binding-1 | recombinant FGF22 thermal shift, SYPRO orange fluorescence | thermal shift activity, °C (ΔTm) at 38 µM | hit rate 2% among 1,000 | AID 720646;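 active = fitted rise in melting shift crosses a set limit at or below the top valid dose tested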
# SYPRO no-protein = shows thermal shift signal without protein, FGF22 counter-screen. shares compounds with FGF22 binding-1. compound-only SYPRO orange thermal shift counter-screen, no protein. AC50, µM (series often up to 38 µM). hit rate 2% among 1,000. AID 743019;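 active = rising signal whose fitted curve reaches the 0.54 level within the top valid dose, showing a melting point, actives reach about 13 µM in these data; inactive = the rest, including activity in the opposite direction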; note: value is where the raw curve crosses a fixed level and not half-maximal
# The depositor's hits bear a star; i = inactive; . = no result given; ! = not active in a repeat; [ ] = dose if it differs, or a comment.
SMILES,NR2E3 ag-1,miR122 inh,697 NFkB inh,Jurkat NFkB inh,NR2E3 ag-2,FGF22 binding-1,FGF22 binding-2,SYPRO no-protein
CCCN1C[C@H](C)[C@H](OC)CN(C)C(=O)c2cc(NC(=O)c3cnccn3)ccc2OC[C@@H]1C,.,.,.,.,.,1.4*,0.099,i
CCC(=O)N1CC2(C1)[C@H](c1ccc(-c3cccc(C)c3)cc1)[C@@H](CO)N2S(C)(=O)=O,.,.,.,.,.,4.5*,-0.015,i
COc1ccc(C(=O)Nc2nc(CC(=O)NCCc3ccccc3)cs2)cc1,-7,.,-13,-12,6,2.2*,-0.006,i
CCCCCn1c(=O)[nH]c2cc(C(=O)NCc3ccc4c(c3)OCO4)ccc2c1=O,-1,1,14,7,0,.,.,.
O=C(Nc1nc(-c2ccccn2)cs1)c1cc2ccccc2o1,-26,7,-21,-20,0,1.6*,-0.22,i
COc1cc(/C=N/NC(=O)CCn2c3ccccc3c3ccccc32)ccc1O,-17,-4,-18,11,3,2.1*,0.038,13µM*
O=C(Cc1n[nH]c(=O)[nH]c1=O)N/N=C/c1c(O)ccc2ccccc12,-16,.,18,6,-2,1.4*,.,10µM*
CCNC(=S)N1CCn2c(nc3ccccc32)C1,-29,-10,-23,8,-3,.,.,.
Brc1ccc2nc(N3CCN(c4ccccc4)CC3)sc2c1,-36,-12,-175,-142,5,41,.,.
CCOC(=O)c1sc(N2C(=O)C(O)=C(C(=O)c3ccco3)C2c2ccc([N+](=O)[O-])cc2)nc1C (centres undefined),-23,-6,20,-13,3,1.7*,0.2,i
O=C(Cc1ccccn1)N[C@@H]1C=C[C@@H](CC(=O)N2CCCCC2)O[C@H]1CO,.,.,.,.,.,0,.,.
C[C@H]1CN([C@@H](C)CO)C(=O)c2cc(C#CCN(C)C)cnc2O[C@@H]1CN(C)C(=O)Nc1cc(F)ccc1F,.,1[16.7 µM],.,.,.,0,.,.
O=C(Nc1cccnc1)c1ccc(NS(=O)(=O)c2cccc([N+](=O)[O-])c2)cc1,13,-5,19,1,0,1.8*,-0.14,i
CN(C)S(=O)(=O)n1cc(/C=C(\NC(=O)c2ccccc2)C(=O)NCCCn2ccnc2)c2ccccc21,-15,30,8,17,-1,0,.,.
Cn1c(=O)c2c(-c3ccccc3)n(-c3cc(Cl)c([N+](=O)[O-])cc3O)cc2n(C)c1=O,3,-24,.,.,.,1.6*,.,i
C[C@@H]1CN([C@@H](C)CO)C(=O)c2cc(Br)cnc2O[C@H]1CN(C)C(=O)C1CC1,-2,-9,.,.,.,2.4*!,0.093,i
CN(C)CCCNC(=O)C[C@@H]1C=C[C@@H](NS(=O)(=O)c2ccccc2)[C@H](CO)O1,.,-6[16.7 µM],.,.,.,0,.,.
CCCNC(=O)Nc1ccc2c(c1)C(=O)N(C)C[C@H](OC)[C@@H](C)CN(C(=O)c1ccccc1F)[C@H](C)CO2,.,.,.,.,.,1.7*,0.056,i
Oc1ccccc1-c1cc(C(F)(F)C(F)F)nc(-c2ccccc2)n1,-17,.,16,15,2,.,.,.
O=C(CCc1ccccc1)c1c(O)cc(O)cc1O,-23,0,-8,-9,5,21*,0.089,i
Cc1ccc2nc(NC(=O)c3ccccn3)sc2c1,16,.,-126,34,4,0,.,.
CN(C)CCCNS(=O)(=O)c1ccc(-n2nnc3ccccc32)c([N+](=O)[O-])c1,-10,1,-17,16,-3,0,.,.
COc1ccc(S(=O)(=O)N(C)C[C@@H]2Oc3c(NC(=O)Nc4ccc5c(c4)OCO5)cccc3C(=O)N([C@@H](C)CO)C[C@H]2C)cc1,.,-4[16.7 µM],.,.,.,-1,.,.
CO[C@H]1CN(C)C(=O)c2cc(NC(=O)CC(F)(F)F)ccc2OC[C@@H](C)N(C(C)=O)C[C@H]1C,.,.,.,.,.,23*,0.12[42 µM],i
C[C@@H](NC(=O)c1nc[nH]c1C(=O)N[C@H](C)c1ccccc1)c1ccccc1,-9,3,-8,-4,4,0,.,.
SMILES,NR2E3 ag-1,miR122 inh,697 NFkB inh,Jurkat NFkB inh,NR2E3 ag-2,FGF22 binding-1,FGF22 binding-2,SYPRO no-protein
COc1ccc2c(Cl)c(C(=O)NC3CCS(=O)(=O)C3)sc2c1 (centres undefined),-75,2,-30,-40,-2,.,.,.
O=C(N/N=C/c1cccc(O)c1)c1cc(-c2ccc3c(c2)OCO3)n[nH]1,-47,.,-34,-1,-1,1.9*,0.085,i
C[C@H]1CN([C@@H](C)CO)C(=O)Cc2cc(NS(=O)(=O)c3ccc(F)cc3)ccc2O[C@H]1CN(C)CC1CCCCC1,.,39[16.7 µM],.,.,.,12*,0.12,i
COc1ccc(N(CC(=O)N/N=C/c2ccc(OC)c(OC)c2)S(=O)(=O)c2ccccc2)cc1,-15,.,-6,-4,-3,1.5*,0.15,i
CC(C)NC(=O)Nc1ccc2c(c1)CC(=O)N([C@@H](C)CO)C[C@H](C)[C@@H](CN(C)Cc1ccncc1)O2,.,2[16.7 µM],.,.,.,0,.,.
COc1cc2cc(NC(C)=O)cc(NCc3ccccc3)c2cc1OC,-60,.,6,16,.,1.5*,0.43,i
Cc1ccc2c(c1)C1C=CCC1C(C(=O)O)N2 (centres undefined),.,.,.,.,7,.,.,.
CC(=O)Nc1ccc2nc(NC(=O)COc3ccc(C)cc3)sc2c1,8,.,-1,14,2,1.5*,-0.001,12µM*
CCCn1c(=O)[nH]c(=O)c2c1nc(-c1cccs1)n2CCOC,-3,-5,2,-7,4,4.7*,0.15,i
C[C@H]1CN([C@@H](C)CO)C(=O)c2cc(NC(=O)Cc3ccccc3)ccc2O[C@H]1CN(C)Cc1ccc2c(c1)OCO2,.,-6[16.7 µM],.,.,.,3.0*,0.23,i
COc1ccccc1NS(=O)(=O)c1cccc(C(=O)N/N=C/c2ccc(OCC(=O)O)cc2)c1,-2,.,17,5,2,1,.,.
COc1cc(C2C(C(=O)c3ccc(C)o3)=C(O)C(=O)N2c2cc(C)on2)cc(OC)c1OC (centres undefined),-3,-3,7,4,-2,.,.,.
COc1ccc(C2=NCCn3c2c2ccc(C(F)(F)F)cc2[n+]3[O-])cc1,-4,6,-3,-2,0,0,.,.

# Bioassay records as filed in PubChem BioAssay.
